Measurements taken from ChEMBL document CHEMBL2163259, “ADME-guided design and synthesis of aryloxanyl pyrazolone derivatives to block mutant superoxide dismutase 1 (SOD1) cytotoxicity and protein aggregation: potential application for the treatment of amyotrophic lateral sclerosis” (J Med Chem, 2012).
In brackets after ≈: the same amount, converted by molar mass. One block for each molecule: values may come before it. Activity calls are given as the source filed them.

Key:
[1] = tested on: Superoxide dismutase [Cu-Zn] (Homo sapiens), P00441 [G94A]; experiment: Inhibition of SOD1 G93A mutant aggregation-induced cytotoxicity in rat PC12 cells assessed as cell viability incubated for 24 hrs and measured 72 hrs post compound dose by cytotoxicity protection assay; format: cell-based; conditions: PC-12
Superoxide dismutase [Cu-Zn] (Homo sapiens), P00441 [G94A], sequence (P00441 whole entry G94A, the tested form may be a part): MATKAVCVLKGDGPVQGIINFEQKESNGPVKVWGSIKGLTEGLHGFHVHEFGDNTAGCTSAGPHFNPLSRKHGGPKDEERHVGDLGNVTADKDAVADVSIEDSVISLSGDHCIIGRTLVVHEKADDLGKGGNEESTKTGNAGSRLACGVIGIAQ
How it was run: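 PC12 cells expressing G93A SOD1-YFP fusion seeded 15000 cells/well, grown 24 h before dosing. 12-point dose response, top 32 μM, twofold dilutions. After 24 h, MG132 added (100 nM final). Viability measured 48 h later with Calcein-AM (1 μM final, 20 min, room temperature) fluorescence. EC50 derived from dose-response.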

Cerebral cortex neuron = experiment: Cytoprotection in rat Primary cortical neurons incubated for 24 hrs and measured 72 hrs post compound dose by cytotoxicity protection assay; format: functional, cell-based
How it was run: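 Primary cortical neurons from E18 Sprague-Dawley or Fischer 344 rat brain, dissociated with papain (2 mg/mL, 30 min, 37 °C), plated on poly-D-lysine at 20,000 cells/well, cultured 5 days (~90% neurons). Six-point dose response from 100 μM top, roughly one-third dilutions; 24 h pre-incubation, then MG132 100 nM. Viability read 48 h later by Calcein-AM (1 μM, 20 min, RT) fluorescence. Active = viability ≥5 SD above MG132 controls.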

[2] = Drug metabolism in rat liver microsomes at 15 uM after 20 mins in presence of NADPH; format: ADME, Microsome; conditions: read-out: Drug metabolism
How it was run: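 Rat liver microsomes (1 mg/mL protein) in PBS pH 7.4 with NADPH-regenerating system (1.3 mM NADP+, 3.3 mM glucose-6-phosphate, 0.4 U/mL G6PDH, 3.3 mM MgCl2). Compound at 15 μM, 37 °C for 0 and 20 min. HPLC on C18 (acetonitrile/water 25/75, 0.1% TFA). Peak-area response ratio to internal standard, normalised to t = 0.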

Mus musculus [3] = experiment: Neuroprotective activity in SOD1 G93A mutant B6SJL mouse ALS model assessed as extension in life span at 22 mg/kg; format: functional
Mus musculus [4] = experiment: Neuroprotective activity in SOD1 G93A mutant B6SJL mouse ALS model assessed as extension of life span at 16 mg/kg; format: functional
Caco-2 [5] = experiment: (§1) Apparent permeability from apical to basolateral side in human Caco2 cells; format: ADME, cell-based
[6] = Half life in human microsomes at 5 uM incubated for 1 hr at 37 degC in presence of NADPH; format: ADME, Microsome
[7] = Half life in mouse microsomes at 5 uM incubated for 1 hr at 37 degC in presence of NADPH; format: ADME, Microsome
Caco-2 [8] = experiment: (§2) Apparent permeability from basolateral to apical side in human Caco2 cells; format: ADME, cell-based
[9] = Aqueous solubility of the compound in PBS after 45 mins; format: physicochemical
[10] = Efflux ratio of permeability from basolateral to apical side over apical to basolateral side in human Caco2 cells; format: ADME, cell-based; conditions: Caco-2
[11] = Aqueous solubility of the compound in PBS after 16 hrs; format: physicochemical
Liver microsomes [12] = experiment: Drug metabolism in rat liver microsomes assessed as sulfoxide metabolite formation at 15 uM incubated for 5 to 60 mins in presence of NADPH by HPLC analysis; format: ADME, Microsome
How it was run: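 Substrate (15 μM) incubated at 37 °C with rat liver microsomes plus NADPH-regenerating system for 0–60 min. Reaction stopped with acetonitrile, chilled at −78 °C, centrifuged. Supernatant run on isocratic HPLC (acetonitrile/water 25/75, 0.1% TFA). Sulfoxide identified against synthetic sulfoxide and sulfone standards (10 μM) by retention time.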

Liver microsomes [13] = experiment: Drug metabolism in rat liver microsomes assessed as sulfoxide metabolite formation at 5 uM incubated for 10 to 60 mins in presence of NADPH by HPLC analysis LC/MS/MS analysis; format: ADME, Microsome
How it was run: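 Duplicate incubations at 5 μM with or without rat liver microsomes, with and without NADPH, for 0, 10, 20, 40 and 60 min. Protein precipitated with acetonitrile containing internal standard. Supernatant analysed by LC/MS/MS (C18, acetonitrile-water gradient, ESI, MRM). Controls lacked microsomes or compound.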

[14] = as §1; format: ADME, cell-based; conditions: Caco-2
[15] = as §2; format: ADME, cell-based; conditions: Caco-2
[16] = Intrinsic clearance in human microsomes at 5 uM incubated for 1 hr at 37 degC in presence of NADPH; format: ADME, Microsome
[17] = Intrinsic clearance in mouse microsomes at 5 uM incubated for 1 hr at 37 degC in presence of NADPH; format: ADME, Microsome
[18] = Intrinsic clearance in human microsomes at 5 uM incubated for 1 hr at 37 degC in absence of NADPH; format: ADME, Microsome

SMILES: O=c1cc(COc2cc(Br)cc(Br)c2)[nH][nH]1
- Activity [1]: 100%

SMILES: O=c1cc(CSc2cc(Cl)cc(Cl)c2)[nH][nH]1
- Activity [1]: 100%

SMILES: Cc1cc([S+]([O-])Cc2cc(=O)[nH][nH]2)c(C)cc1Cl (stereo not drawn)
- Activity [1]: 100%

SMILES: O=c1cc(CSc2c(Cl)cccc2Cl)[nH][nH]1
- Activity (Cerebral cortex neuron): Active
- Activity [1]: 100%

- metabolised at 20 min, 15 µM [2]: 41%
SMILES: Cc1cc(-c2ccccc2)nnc1NCCN1CCOCC1 [MINAPRINE]

SMILES: O=c1cc(COc2cccc(-c3ccccc3)c2)[nH][nH]1
- Activity [1]: 100%

SMILES: Nc1nc2ccc(OC(F)(F)F)cc2s1 [RILUZOLE]
- Activity (Mus musculus [3]): 11%
- Activity (Mus musculus [4]): 7.5%

SMILES: O=c1cc(COc2cc(C(F)(F)F)cc(C(F)(F)F)c2)[nH][nH]1
- Activity [1]: 100%

SMILES: O=c1cc(CS(=O)(=O)c2ccc(Cl)cc2)[nH][nH]1
- Activity [1]: 100%

SMILES: O=c1cc(C[S+]([O-])c2ccc(Cl)cc2)[nH][nH]1 (stereo not drawn)
- Activity [1]: 35%

SMILES: CCc1ccc(OCc2cc(=O)[nH][nH]2)cc1
- Activity [1]: 100%

SMILES: Cc1cc(S(=O)(=O)Cc2cc(=O)[nH][nH]2)c(C)cc1Cl
- Activity [1]: 100%

SMILES: O=c1cc(COc2cccc(Br)c2)[nH][nH]1
- Activity [1]: 100%

SMILES: O=c1cc(COc2cc(F)cc(F)c2)[nH][nH]1
- Activity [1]: 100%

SMILES: O=c1cc(COc2cc(-c3ccccc3)cc(-c3ccccc3)c2)[nH][nH]1
- Activity [1]: 100%

- Papp (Caco-2 [5]): 43 ×10⁻⁶ cm/s
- t1/2 ([6]; 1 h, 5 µM): 2.32 h
- t1/2 ([7]; 1 h, 5 µM): 2.38 h
- Papp (Caco-2 [8]): 28 ×10⁻⁶ cm/s
- solubility ([9]; buffer, 0.75 h): 250 µM (≈ 56.2 µg/mL)
- efflux ratio [10]: 0.6
- solubility ([11]; buffer, 16 h): 250 µM (≈ 56.2 µg/mL)
SMILES: O=c1cc(COc2ccc(Cl)cc2)[nH][nH]1
- Activity [1]: 100%

SMILES: CCc1cccc(OCc2cc(=O)[nH][nH]2)c1
- Activity [1]: 100%

- Drug metabolism (Liver microsomes [12]): Active
- Drug metabolism (Liver microsomes [13]): Active
- metabolised at 20 min, 15 µM [2]: 88%
SMILES: O=c1cc(CSc2ccc(Cl)cc2)[nH][nH]1
- Activity [1]: 100%

- Papp A→B [14]: 27 ×10⁻⁶ cm/s
- half-life at 5 µM [6]: > 1 h
- half-life at 5 µM [7]: > 1 h
- Papp B→A [15]: 4.4 ×10⁻⁶ cm/s
- CLint scaled at 5 µM [16]: 4.5 mL/min/kg
- solubility at 0.75 h ([9]; PBS): ≥ 500 µM
- CLint scaled at 5 µM [17]: 15.3 mL/min/kg
- efflux ratio [10]: 0.2
- solubility at 16 h ([11]; PBS): ≥ 500 µM
- CLint scaled at 5 µM [18]: 1.3 mL/min/kg
SMILES: O=c1cc(CS(=O)(=O)c2cc(Cl)cc(Cl)c2)[nH][nH]1
- Activity (Cerebral cortex neuron): Active
- Activity [1]: 100%

SMILES: CC(C)(C)c1cccc(OCc2cc(=O)[nH][nH]2)c1
- Activity [1]: 100%
